Source: PubChem BioAssay
Rows were chosen to be rich in hits. Some 3.6% of all compounds tested hit in one or more screens of this group.
Beta apoptosis: beta cell apoptosis inhibition; INS-1E cytokine-induced death, ATP luminescence, 48 h; percent of positive-control rescue, neutral wells zero; protection from apoptosis, % (test concentration not listed); 300,000 tested, 0.8% active;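 active = Every replicate reaches about 75%, or at least half do and their mean reaches it too, limit read from the data; inconclusive = At least half of replicates reach the limit but their mean does not; inactive = Under half of replicates reach the limit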;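 note: higher means more ATP so stronger rescue from cytokine killing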
HIF activator: HIF pathway transcriptional activation; activation, % at 7.5 µM (by protocol); 300,000 tested, 0.32% active; U2OS HRE-luciferase reporter, luminescence; normalized: DMSO 0%, desferrioxamine 100%;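 active = mean activation of at least 10% of the iron chelator positive control signal, with at least half of replicates also reaching 10%; inconclusive = mean and replicate majority disagree about reaching 10%; inactive = mean and most replicates under 10%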
T cruzi repl: blocks replication of Trypanosoma cruzi | T. cruzi beta-gal in NIH3T3, luminescence, 90 h | inhibition, % (no concentration beside the values) | 300,000 tested, 1.4% active | AID 1885;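 active = mean inhibition across valid replicates above about 55%, limit read from the data; inconclusive = mean below that limit but half or more replicates reach it; inactive = mean below it, under half of replicates reach it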;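 note: signal also drops with host cell toxicity which is not excluded here; higher percent means less beta-gal luminescence so fewer parasites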
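compound dosing = single 50 nL compound addition per well in DMSO | material = NIH/3T3 host cells with β-galactosidase reporter T. cruzi | input = 5,000 host fibroblasts per well | timing = ≥90 h infection period, 3 h prior cell attachment | read-out basis = percent inhibition of parasite-derived β-gal signal | detection = GalScreen β-gal luminescence, detergent lysis, 60 min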
CSC inhib: blocks cancer stem cells; inhibition, % at 7.5 µM; cancer stem cell-like cells viability, luminescence; 300,000 tested, 1.1% active; in the data active = inhibition above about 75%; inconclusive = no clear call, values can overlap the other calls; tested in HMLE shEcad cells
SKKanGAS inh: inhibitors of SKKanGAS S. pyogenes growth in kanamycin (SK-promoter or general growth effect); BacTiter-Glo, 6 h; inhibition, % at 7.5 µM; 300,000 tested, 1.3% active; AID 1662;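 active = mean replicate score, as percent of positive control median, at least 50; inconclusive = mean below 50 but one replicate at or above 50; inactive = mean and every replicate below 50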;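 note: strain carries kanamycin resistance gene driven by streptokinase promoter and grows in 40 µg/ml kanamycin; loss of luminescence reflects streptokinase promoter inhibition or plain growth inhibition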
PfHsp90 yeast 2: reduces growth (ATP signal) of yeast expressing P. falciparum Hsp90; inhibition, % at 9.4 µM; S. cerevisiae expressing PfHsp90, BacTiter-Glo ATP, 48 h; yeast lacking PDR1 and PDR3 efflux regulators; AID 504621; 310,000 tested, 0.32% active;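 active = every replicate shows inhibition above about 80%, whatever the replicate mean, limit read from the data; inconclusive = mean inhibition reaches the set limit but some replicate falls short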
Numbers stand for hits; 0 = inactive; ? = inconclusive; - = no result shown.

SMILES	Beta apoptosis	HIF activator	T cruzi repl	CSC inhib	SKKanGAS inh	PfHsp90 yeast 2
Cn1c(-c2ccccn2)[n+](C)c2ccccc21	0	0	0	0	0	0
Cc1ccc(O)c(C2=NNC(O)(C(F)(F)F)C2)c1 (stereo not drawn)	0	0	0	0	0	0
O=C(CNC1CCCC1)Nc1ccc(S(=O)(=O)N2CCCCC2)cc1	0	0	0	0	0	0
COc1cc(OC)cc(C(=O)NCCNc2nc3cc(C)cc(C)c3cc2C#N)c1	0	0	0	77.3	0	0
CCN1CCN(c2cc(C)c3cc(NC(=O)Cc4ccccc4OC)ccc3n2)CC1	0	0	70.6	0	0	0
CC(Sc1ncnc2ccccc12)C(=O)Nc1ccc2c(c1)OCCO2 (stereo not drawn)	0	0	0	0	0	0
CC(=O)CSc1ccc(-c2nc3ccccc3[nH]2)cn1	79.1	0	0	0	0	0
CCCCN(c1nc2ccccc2nc1Cl)S(=O)(=O)c1ccc(C)cc1	0	0	0	0	0	0
CCn1c(=O)c(C(=O)NNC(=O)c2ccc(Cl)cc2Cl)c(O)c2ccccc21	0	0	0	0	75	0
Cc1cccc(Nc2nc(N)nc(CN3CCN(C)CC3)n2)c1	0	0	0	0	0	-
CC1(C)CC[C@]2(C(=O)O)CC[C@]3(C)C(=CCC4[C@@]5(C)CC[C@H](O)C(C)(C)C5CC[C@]43C)C2C1 (stereo partly drawn)	0	0	0	0	105	0
Cc1nc(NS(=O)(=O)c2ccc(Cl)s2)c2c3c(sc2n1)CCCC3	0	0	0	0	63.0	0
CCc1ccc(C2CC(c3cccc(Cl)c3)n3nc(N)nc3N2)cc1 (stereo not drawn)	105	0	0	0	0	0
Clc1ccc(Nc2nc(-c3cccnc3)cs2)cc1	0	0	0	0	0	0
O=C1c2cccc3c([N+](=O)[O-])ccc(c23)C(=O)N1Cc1cccnc1	-	0	85	-	0	0
O=S(=O)(c1ccccc1)N(CC(O)Cn1c2ccccc2c2ccccc21)c1ccccc1 (stereo not drawn)	-	0	0	94.7	0	0
CN(C(=S)NC(=O)c1ccccc1)C1CCCCC1	0	0	0	0	?	0
O=C(NCc1ccc(Cl)cc1)c1cccnc1	0	0	0	0	0	0
O=C(CN(CC1CCCO1)C(=O)CNS(=O)(=O)c1ccc(F)cc1)NCc1ccc(F)cc1 (stereo not drawn)	0	0	0	0	0	0
CCCN(C(=O)Cc1csc(-c2ccccc2)n1)C1CCS(=O)(=O)C1 (stereo not drawn)	0	-	-	0	-	0
O=C1C2C3C=CC(CC3)C2C(=O)N1c1ccc(Cl)cc1Cl (stereo not drawn)	0	0	0	0	0	0
COc1ccc(C(=O)/C(C#N)=N/Nc2ccccc2[N+](=O)[O-])cc1	0	0	0	0	0	0
Cc1nc2ccccc2n1-c1nc(-c2ccco2)cc(C(F)(F)F)n1	131	0	0	149	0	0
O=C(C1CCN(S(=O)(=O)c2ccccc2)CC1)N1CCCCCC1	0	0	0	0	0	0
NC1=NC[C@@H](Cc2ccc(O)cc2)N1CCc1cc(C(F)(F)F)cc(C(F)(F)F)c1	0	0	0	0	0	0
SMILES	Beta apoptosis	HIF activator	T cruzi repl	CSC inhib	SKKanGAS inh	PfHsp90 yeast 2
CC(NC(=O)CN1CCN(CC(=O)Nc2ccccc2Cl)CC1)c1ccc(Br)cc1 (stereo not drawn)	-	-	-	-	-	0
Cc1ncnc(N)c1CCCNc1ccccc1	-	-	-	-	-	0
CN(CCS(=O)(=O)c1ccc(Cl)cc1)Cc1cccnc1	0	116	0	0	0	0
COc1ccc(/C=C2\SC(=S)N(NC(=O)c3ccncc3)C2=O)cc1OC	0	0	0	0	0	-
COc1ccc(C(=O)NNC(=S)NC(=O)c2ccco2)cc1	0	0	0	0	80.9	-
N=c1c2c(-c3ccccc3)c(-c3ccccc3)n(Cc3ccco3)c2ncn1CCCn1ccnc1	0	0	64	0	0	0
COc1ccc(OC)c(CC(=O)Nc2ccc3c(c2)CCC3)c1	0	0	0	0	0	0
Cc1cn(CC(=O)NCc2ccc3c(c2)OCO3)c(=O)[nH]c1=O	-	-	-	-	-	0
C=CCNC(=S)Nc1ccc(N(C)C)cc1	0	0	0	0	0	0
O=C(NCc1ccco1)C(c1ccccc1F)N(Cc1cccnc1)C(=O)Cn1nnc2ccccc21 (stereo not drawn)	0	0	66	0	0	0
CSc1cccc(NC(=O)CSc2nc3ccccc3o2)c1	0	0	0	0	0	0
COc1ccc(CCNC(=O)CCCc2ccccc2)cc1OC	0	0	0	0	0	0
COC(=O)c1cc(NC(=O)CC2SC(=Nc3ccccc3)N(CCc3c[nH]c4ccccc34)C2=O)cc(C(=O)OC)c1 (stereo not drawn)	0	0	67.2	0	0	0
C/C(=N\NC(=O)c1cc(C)nc2ccccc12)c1ccccn1	104.1	-	-	95.8	-	0
CC1CCN(C(=O)C2CCCN(S(=O)(=O)c3ccc4c(c3)CC(C)N4C(=O)C3CC3)C2)CC1 (stereo not drawn)	0	0	0	0	0	0
COCCC(=O)N1CCC(Oc2ccc(C(=O)NCc3nccn3C)cc2)CC1	0	0	0	0	0	0
CCN(C(=O)CCC(=O)N(CC)c1ccccc1)c1ccccc1	0	0	0	0	0	0
N/C(=N\OC(=O)c1cccc(Cn2cc(C(F)(F)F)ccc2=O)c1)c1ccc(Cl)cc1	113	0	0	0	0	0
O=C(NCC1CCCO1)c1ccc(Br)s1 (stereo not drawn)	0	0	0	0	0	0
O=C(NC(=S)NNC(=O)c1cccs1)c1ccccc1	0	0	0	0	86	0
COc1ccc(-c2sc3ccc(-c4ccc5c(c4)OCO5)cc3c2-c2ccc(OC)nc2)cc1	0	-	-	0	-	-
CCCOc1ccc(C(=O)NNC(=S)NC(=O)c2ccco2)cc1	0	0	?	0	104.2	0
CC1(C)CC(=O)C2=C(C1)c1c(ccc3ccccc13)NC2c1cc([N+](=O)[O-])cc([N+](=O)[O-])c1O (stereo not drawn)	0	0	0	0	72	0
COc1ccc(-n2c(O)c(/C=N/NS(=O)(=O)c3cccc([N+](=O)[O-])c3)c3ccccc3c2=O)cc1OC	0	0	62	0	0	0
Cc1ccc(C)c(S(=O)(=O)Nc2ccc(C(=O)N3CCC3)cc2)c1	0	0	0	0	0	0
C#CCOCCOCCOCCNc1nc(N2CCN(C(=O)CCCCCCCCCCNC(=O)[C@H](CCCCN)n3cc(CCO)nn3)CC2)nc(N2CCN(C(=O)CCCCCCCCCCNC(=O)[C@H](CCCCN)n3cc(C[C@@H](C)CC)nn3)CC2)n1	83	-	-	95	-	-
COc1ccc(C)cc1NC(=O)CCC(=O)Nc1ccc2nc(N3CCN(C)CC3)cc(C)c2c1	0	0	65.2	-	0	-
C[C@@]12CCC=C[C@H]1[C@H](c1ccoc1)N(Cc1ccccc1)C2=O	0	0	0	0	0	0
CC1CCCN(c2ccc(C(=O)Nc3ccc4c(c3)OCO4)cc2[N+](=O)[O-])C1 (stereo not drawn)	0	0	0	102	0	0
CCN(CC)CCn1nc2c3c(cccc3c1=O)-c1ccccc1-2	113	29	58	105	-	0
